# Screens from PubChem BioAssay.
# An excerpt weighted towards active compounds, which were near 2% of everything screened.
# dFosB act-1 – activators of delta FosB homodimer, primary screen, biochemical, fluorescence polarization, TAMRA-CDK5 oligo, single point; Protein FosB (Mus musculus), P13346; purified delta FosB; percent of positive-control signal above neutral wells; activation, % at 25 µM; 0.99% of 340,000 active; AID 493131, 2011;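 active means mean activation above about 17%, with every replicate also reaching it, limit read from the data, passing the limit was not always enough; inconclusive means only one of the two conditions met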
# Target sequence (P13346 whole entry, looked up): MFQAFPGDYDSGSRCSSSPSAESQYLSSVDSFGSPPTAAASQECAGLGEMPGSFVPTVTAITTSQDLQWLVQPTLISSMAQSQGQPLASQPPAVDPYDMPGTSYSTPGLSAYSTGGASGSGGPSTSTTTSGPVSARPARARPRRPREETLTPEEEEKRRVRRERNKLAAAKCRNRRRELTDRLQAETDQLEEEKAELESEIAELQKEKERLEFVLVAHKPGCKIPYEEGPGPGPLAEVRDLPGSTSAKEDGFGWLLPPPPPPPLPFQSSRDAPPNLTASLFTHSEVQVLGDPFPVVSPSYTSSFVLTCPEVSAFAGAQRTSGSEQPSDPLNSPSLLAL
# CAL PDZ FP-1 – untagged CAL PDZ binding inhibitors, primary screen, biochemical, fluorescence polarization, HTS; purified CAL PDZ, TMR-peptide fluorescence polarization, 1 h; inhibition, % at 24.9 µM; 0.92% of 300,000 active; AID 602252, 2012;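 active means mean inhibition of at least 30% with at least half of replicates also reaching 30%; inconclusive means no clear call, values can overlap the other calls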;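 further: 0% = DMSO neutral control and 100% = excess unlabeled competitor peptide PRC23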
# CAL PDZ FP-2 – CAL PDZ peptide-binding inhibitors, primary screen, biochemical, fluorescence polarization, Cer-tagged CAL PDZ, HTS. Golgi-associated PDZ and coiled-coil motif-containing protein (Homo sapiens), Q9HD26. purified CAL PDZ, TMR-peptide fluorescence polarization, 1 h. inhibition, % at 20 µM. 0.02% of 330,000 active. AID 504414, 2011;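 active means highest replicate inhibition of at least 40%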;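 further: plate controls were DMSO neutral control wells for no effect and unlabeled competitor peptide control wells for full effect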
#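 Assay system – tagged CAL PDZ protein CerCALP, purified · Timing – 1 h at RT · Compound – single point, 20 µM · Measured by – fluorescence polarization from S- and P-plane intensities, G-factor corrected · Evaluation – inhibition from polarization loss · Probe or stimulus – TMR reporter peptide T*-PRC34 · Buffer or medium – pH 7.4 phosphate-saline buffer, reducing agent, detergent, IgG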
# S100A4 MyoIIA – inhibitors of S100A4-myosin IIA peptide binding, primary screen, biochemical, fluorescence polarization, TAMRA-MyoIIA peptide; AID 652163, 2013; inhibition, % at 10.7 µM; Protein S100-A4 (Homo sapiens), P26447; 0.14% of 360,000 active;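 active means mean inhibition of at least 70% across replicates, with every replicate also reaching that level; inconclusive means mean inhibition reaches 70% but some replicates fall short; inactive means mean inhibition below 70%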
# Target sequence (P26447 whole entry, looked up): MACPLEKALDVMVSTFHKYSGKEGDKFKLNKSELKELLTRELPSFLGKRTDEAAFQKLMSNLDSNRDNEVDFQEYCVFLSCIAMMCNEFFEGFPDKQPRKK
#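 System – human S100A4 monomer protein, biochemical binding assay · Buffer or medium – Calcium-containing HEPES buffer, pH 7.2 · Timing – 5 min between mix addition and reading · Also added – TAMRA-labelled myosin IIA heavy-chain peptide probe, 5 nM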
# CDK5 p35 inh – inhibitors of human CDK5/p35 kinase, primary screen, biochemical, single concentration | Cyclin-dependent kinase 5 (Homo sapiens) + Cyclin-dependent kinase 5 activator 1 (Homo … | Recombinant CDK5/p35, ADP-Glo luminescence, 60 min | inhibition, % at 10 µM | 0.01% of 330,000 active | AID 488839, 2010;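 active means highest replicate inhibition of at least 50% and at least 75% of replicates reaching 50%; inconclusive means only one of the two criteria met; inactive means both criteria failed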;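 further: plate controls were DMSO neutral control for no effect and GW8510 at 10 µM for full effect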
# Statin myotox sup – suppressors of statin myotoxicity in C2C12 myotubes, primary screen, cell-based, single point, plate reader; C2C12 myotubes + simvastatin, ATP luminescence, 48 h; scaled: DMSO 0, geranylgeraniol control 100; rescue of ATP level, % at 7.49 µM; 0.78% of 330,000 active; AID 602340, 2012;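 active means mean ATP rescue above about 67%, or every replicate alone reaching that limit, limit read from the data, passing the limit was not always enough; inconclusive means no clear call, values can overlap the other calls; inactive means mean under the limit and some replicate under it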;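 further: myotubes were challenged with 10 µM simvastatin during compound exposure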
# dFosB act-2 – activators of mouse delta FosB DNA binding, confirmation, biochemical, fluorescence polarization, TAMRA-CDK5 oligo, cherry-picked samples; shares compounds with dFosB act-1; purified delta FosB; normalised: neutral wells 0, positive control 100; activation, % at 24.9 µM; AID 588690, 2011; 2,400 tested, under 10 active;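 active means highest replicate activation at or above 34% and every replicate reaching that threshold; inconclusive means meets only one of the two criteria; inactive means meets neither criterion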;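 further: higher polarization means more probe DNA bound by delta FosB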
# Active calls of the source: *; ? = inconclusive; . = no result given.
SMILES,dFosB act-1,CAL PDZ FP-1,CAL PDZ FP-2,S100A4 MyoIIA,CDK5 p35 inh,Statin myotox sup,dFosB act-2
CC(C)C(C(=O)NCc1ccccc1)N1CCN(C(=O)C2CCCO2)CC1 (stereo not given),.,.,.,-0.1,.,.,.
CCOc1cc2[nH]c(=S)n(Cc3ccc(C)o3)c(=O)c2cc1OCC,34.2*,.,0.4,-1.8,0.3,-50.1,2.9
S=C(c1cn(CCOc2cccc3ccccc23)c2ccccc12)N1CCCC1,27.2*,1.1,-0.2,.,-1.7,.,1.3
COc1ccc(/C=N/n2cnc3c([nH]c4ccc(C)cc43)c2=O)cc1CN1CCCC1,42.0*,-5.8,-0.6,-8.7,-0.1,-16.5,1.8
CC(=O)c1sc(NC(=O)c2ccc(C)c(C)c2)nc1C,23.5*,-1.2,0.0,-0.1,-1.9,.,1.6
CCCCC1=CC2=CC(=O)C(C)(OC(=O)CC)C(=O)C2=CO1 (stereo not given),6.6,-4.1,1.6,-26.0,-0.8,-17.3,.
O=C(CNC(=O)c1ccc2ccccc2c1)OCC(=O)N1CCN(S(=O)(=O)c2ccc3ccccc3c2)CC1,21.8*,-2.2,0.1,-2.6,-1.6,-1.8,-9.1
COc1ccc(OCCSCc2nnc(NC(=O)Nc3ccc(Cl)cc3)s2)cc1,23.6*,-3.9,-2.4,-0.2,2.4,.,6.1
O=C(CSc1nc2ncc(Cl)cc2[nH]1)c1c[nH]c2ccccc12,21.5*,-4.6,-1.0,-2.2,0.6,.,-4.0
COc1ccc(NC(=O)Nc2cccc3c2O[C@@H](CN(C)C(=O)Nc2ccc(OC)cc2)[C@H](C)CN([C@@H](C)CO)C3=O)cc1,.,.,.,-7.7,.,17.8,.
CC(=O)c1cn(-c2ccc(Cl)cc2)c(=O)n(Cc2ccc(Br)cc2)c1=O,27.2*,.,-0.7,-2.6,0.8,.,0.9
C[C@H](CO)N1C[C@H](C)[C@H](CN(C)S(=O)(=O)c2cccs2)Oc2ccc(NS(=O)(=O)c3ccccc3)cc2CC1=O,.,.,.,2.4,.,-3.1,.
C#CCn1c(=NC(=O)c2ccc(S(=O)(=O)N3CCCc4ccccc43)cc2)sc2cc(S(N)(=O)=O)ccc21,58.9*,-1.8,-2.1,-5.3,0.4,.,2.1
Cc1cc(N2CCN(C)CC2)nc2ccc(NC(=S)NCCCN3CCc4ccccc4C3)cc12,30.6*,4.5,1.7,23.6,-0.6,.,0.5
COc1ccc2c(c1)[nH]c1c(=O)n(/N=C/c3ccc(OC)c(CN4CCCC4)c3)cnc12,66.1*,-4.5,-2.4,3.5,-0.2,.,?
C[C@@]12C(=O)Nc3ccc(Br)cc3C(=O)N1[C@H]1c3cc(Br)ccc3OC[C@@H]1[C@@H]2c1ccccc1,38.1*,-1.4,-1.8,7.1,-1.7,-1.1,-6.9
CC1CCC(NC(=O)C(NS(=O)(=O)c2cccc3nsnc23)C(C)C)CC1 (stereo not given),-2.9,.,0.5,-0.3,1.1,-1.6,.
O=C(COc1ncnc2ccccc12)N1CCOCC1,-7.7,-4.2,0.3,.,-2.2,-8.3,.
Cc1ccc(-c2nnn(CC(=O)Nc3ccc(S(=O)(=O)N4CCC(C)CC4)cc3)n2)cc1,68.4*,-2.6,0.0,.,-3.9,-1.8,6.8
Cn1cc(Cl)c(C(=O)Nc2nc3ccc(Cl)cc3s2)n1,23.5*,-2.6,-2.8,.,1.5,0.4,-1.7
CC(=O)NC1C(=O)N=C(SCC(=O)Nc2sc3c(c2C#N)CCCCCC3)NC1=O (stereo not given),0.6,-5.7,-5.3,-6.1,0.6,.,.
CN1/C(=C\C(=O)COC(=O)CNC(=O)c2ccc3ccccc3c2)C(C)(C)c2ccccc21,33.7*,1.6,-0.4,-48.2,0.1,-28.3,1.3
CCCCCCCC(=O)Oc1ccc(C(=O)Nc2cc(C)on2)cc1,0.5,-3.8,-0.8,-7.6,0.4,0.7,.
COc1ccc(C(=O)Nc2nc3ccc4nc(C)sc4c3s2)cc1,22.8*,.,-2.2,-1.6,-0.1,-3.7,3.5
